Measured values published in ChEMBL document CHEMBL4041520, “Novel pyrimidine-2,4-dione-1,2,3-triazole and furo[2,3-d]pyrimidine-2-one-1,2,3-triazole hybrids as potential anti-cancer agents: Synthesis, computational and X-ray analysis and biological evaluation” (Eur J Med Chem, 2017).

test system: A549; assay: Antiproliferative activity against human A549 cells after 72 hrs by MTT assay; format: functional, cell-based; conditions: A549, 72 h
Summary of the method: (§1)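 Monolayers grown in DMEM with 10% FBS and 2 mM L-glutamine at 37 °C, 5% CO2. Cells seeded at 5000 per well on day 0. Compounds added in five 10-fold dilutions (0.01–100 µM), DMSO ≤0.1%, for 72 h. MTT absorbance converted to percentage growth versus untreated wells. IC50 by linear regression of the dose-response curve; highest concentration reported when not reached. Quadruplicate points, three experiments.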

SMILES	IC50 [µM]
O=c1nc2oc(CCCCl)cc2cn1Cc1cn(Cc2ccccc2)nn1	27.9
CCCCCCc1cc2cn(Cc3cn(-c4ccccc4F)nn3)c(=O)nc2o1	> 100
C#CCn1c(=O)c(I)cn(Cc2cn(-c3ccccc3F)nn2)c1=O	56.2
O=c1[nH]c(=O)n(Cc2cn(-c3ccc(F)cc3)nn2)cc1Br	64
O=c1nc2oc(CCCCl)c(C#CCCCCl)c2cn1Cc1cn(Cc2ccccc2)nn1	26.9
C#CCn1c(=O)c(I)cn(Cc2cn(-c3ccc(F)cc3)nn2)c1=O	3.06
O=c1[nH]cc(F)c(=O)[nH]1 [FLUOROURACIL]	2.8
C#CCn1c(=O)c(I)cn(Cc2cn(-c3ccc(Cl)cc3)nn2)c1=O	4.69
O=c1[nH]c(=O)n(Cc2cn(-c3ccc(Cl)cc3)nn2)cc1I	50.6
CCCCCCc1cc2cn(Cc3cn(Cc4ccccc4)nn3)c(=O)nc2o1	51

test system: HepG2; assay: Antiproliferative activity against human HepG2 cells after 72 hrs by MTT assay; format: functional, cell-based; conditions: HepG2, 72 h; summary of the method: as §1

SMILES	IC50 [µM]
O=c1nc2oc(CCCCl)cc2cn1Cc1cn(Cc2ccccc2)nn1	27.6
CCCCCCc1cc2cn(Cc3cn(-c4ccccc4F)nn3)c(=O)nc2o1	> 100
C#CCn1c(=O)c(I)cn(Cc2cn(-c3ccccc3F)nn2)c1=O	> 100
O=c1[nH]c(=O)n(Cc2cn(-c3ccc(F)cc3)nn2)cc1Br	68.9
O=c1nc2oc(CCCCl)c(C#CCCCCl)c2cn1Cc1cn(Cc2ccccc2)nn1	25.5
C#CCn1c(=O)c(I)cn(Cc2cn(-c3ccc(F)cc3)nn2)c1=O	5.11
C#CCn1c(=O)c(I)cn(Cc2cn(-c3ccc(Cl)cc3)nn2)c1=O	13.1
O=c1[nH]c(=O)n(Cc2cn(-c3ccc(Cl)cc3)nn2)cc1I	> 100
CCCCCCc1cc2cn(Cc3cn(Cc4ccccc4)nn3)c(=O)nc2o1	68.7

test system: CFPAC-1; assay: Antiproliferative activity against human CFPAC-1 cells after 72 hrs by MTT assay; format: functional, cell-based; conditions: CFPAC-1, 72 h; summary of the method: as §1

SMILES	IC50 [µM]
O=c1nc2oc(CCCCl)cc2cn1Cc1cn(Cc2ccccc2)nn1	23.5
CCCCCCc1cc2cn(Cc3cn(-c4ccccc4F)nn3)c(=O)nc2o1	> 100
C#CCn1c(=O)c(I)cn(Cc2cn(-c3ccccc3F)nn2)c1=O	> 100
O=c1[nH]c(=O)n(Cc2cn(-c3ccc(F)cc3)nn2)cc1Br	> 100
O=c1nc2oc(CCCCl)c(C#CCCCCl)c2cn1Cc1cn(Cc2ccccc2)nn1	32.8
C#CCn1c(=O)c(I)cn(Cc2cn(-c3ccc(F)cc3)nn2)c1=O	4.21
O=c1[nH]cc(F)c(=O)[nH]1 [FLUOROURACIL]	0.14
C#CCn1c(=O)c(I)cn(Cc2cn(-c3ccc(Cl)cc3)nn2)c1=O	5.53
O=c1[nH]c(=O)n(Cc2cn(-c3ccc(Cl)cc3)nn2)cc1I	77.2
CCCCCCc1cc2cn(Cc3cn(Cc4ccccc4)nn3)c(=O)nc2o1	67

test system: HeLa; assay: Antiproliferative activity against human HeLa cells after 72 hrs by MTT assay; format: functional, cell-based; conditions: not given; summary of the method: as §1

SMILES	IC50 [µM]
O=c1nc2oc(CCCCl)cc2cn1Cc1cn(Cc2ccccc2)nn1	9.58
CCCCCCc1cc2cn(Cc3cn(-c4ccccc4F)nn3)c(=O)nc2o1	> 100
C#CCn1c(=O)c(I)cn(Cc2cn(-c3ccccc3F)nn2)c1=O	> 100
O=c1[nH]c(=O)n(Cc2cn(-c3ccc(F)cc3)nn2)cc1Br	72.9
O=c1nc2oc(CCCCl)c(C#CCCCCl)c2cn1Cc1cn(Cc2ccccc2)nn1	25.4
C#CCn1c(=O)c(I)cn(Cc2cn(-c3ccc(F)cc3)nn2)c1=O	4.5
O=c1[nH]cc(F)c(=O)[nH]1 [FLUOROURACIL]	8.81
C#CCn1c(=O)c(I)cn(Cc2cn(-c3ccc(Cl)cc3)nn2)c1=O	4.74
O=c1[nH]c(=O)n(Cc2cn(-c3ccc(Cl)cc3)nn2)cc1I	6.79
CCCCCCc1cc2cn(Cc3cn(Cc4ccccc4)nn3)c(=O)nc2o1	59.4

test system: SW-620; assay: Antiproliferative activity against human SW620 cells after 72 hrs by MTT assay; format: functional, cell-based; conditions: SW-620, 72 h; summary of the method: as §1

SMILES	IC50 [µM]
O=c1nc2oc(CCCCl)cc2cn1Cc1cn(Cc2ccccc2)nn1	75.5
CCCCCCc1cc2cn(Cc3cn(-c4ccccc4F)nn3)c(=O)nc2o1	> 100
C#CCn1c(=O)c(I)cn(Cc2cn(-c3ccccc3F)nn2)c1=O	> 100
O=c1[nH]c(=O)n(Cc2cn(-c3ccc(F)cc3)nn2)cc1Br	> 100
O=c1nc2oc(CCCCl)c(C#CCCCCl)c2cn1Cc1cn(Cc2ccccc2)nn1	33.9
C#CCn1c(=O)c(I)cn(Cc2cn(-c3ccc(F)cc3)nn2)c1=O	6.63
O=c1[nH]cc(F)c(=O)[nH]1 [FLUOROURACIL]	0.08
C#CCn1c(=O)c(I)cn(Cc2cn(-c3ccc(Cl)cc3)nn2)c1=O	18.3
O=c1[nH]c(=O)n(Cc2cn(-c3ccc(Cl)cc3)nn2)cc1I	34.6
CCCCCCc1cc2cn(Cc3cn(Cc4ccccc4)nn3)c(=O)nc2o1	93.5

test system: NIH3T3; assay: Antiproliferative activity against mouse NIH/3T3 cells after 72 hrs by MTT assay; format: cell-based; conditions: NIH3T3, 72 h; summary of the method: as §1

SMILES	IC50 [µM]
O=c1[nH]c(=O)n(Cc2cn(-c3ccc(F)cc3)nn2)cc1Br	50.8

test system: WI-38; assay: Antiproliferative activity against human WI38 cells after 72 hrs by MTT assay; format: cell-based; conditions: WI-38, 72 h; summary of the method: as §1

SMILES	IC50 [µM]
O=c1nc2oc(CCCCl)cc2cn1Cc1cn(Cc2ccccc2)nn1	5.2
CCCCCCc1cc2cn(Cc3cn(-c4ccccc4F)nn3)c(=O)nc2o1	69.2
C#CCn1c(=O)c(I)cn(Cc2cn(-c3ccccc3F)nn2)c1=O	0.16
O=c1nc2oc(CCCCl)c(C#CCCCCl)c2cn1Cc1cn(Cc2ccccc2)nn1	17.6
C#CCn1c(=O)c(I)cn(Cc2cn(-c3ccc(F)cc3)nn2)c1=O	< 0.01
O=c1[nH]cc(F)c(=O)[nH]1 [FLUOROURACIL]	0.94
C#CCn1c(=O)c(I)cn(Cc2cn(-c3ccc(Cl)cc3)nn2)c1=O	0.04
O=c1[nH]c(=O)n(Cc2cn(-c3ccc(Cl)cc3)nn2)cc1I	< 0.01
CCCCCCc1cc2cn(Cc3cn(Cc4ccccc4)nn3)c(=O)nc2o1	62.8
